From article PMC5049450 (Journal of Clinical Pharmacology, 2015)
Like-named read-outs stand apart in the source and are kept apart here.

What was measured:
[1] = type: in vivo, human; parameters: AUC∞, unbound buparlisib GMR (90%CI) / Cmax, total buparlisib GMR (90%CI) / Cmax, unbound buparlisib GMR (90%CI): unit not given beside the values; settings: for increase in Cmax compared with normal hepatic function / increase in buparlisib exposure (AUC∞) compared with normal hepatic function: total buparlisib
Summary of the method: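 After a single oral dose following an overnight fast, K3EDTA blood was drawn predose and at 0.5–336 h. Samples were centrifuged at 1500 g for 10 min at 3–5 °C and plasma stored at –70 °C. Plasma levels were measured by validated LC-MS/MS after solid-phase extraction with a stable-labelled internal standard. Parameters were derived by noncompartmental analysis and compared by ANOVA of log-transformed values, with hepatic function as the fixed effect.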

Safety assessment = type: in vivo, human
Summary of the method: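 Noncancer Child–Pugh mild, moderate or severe hepatic impairment subjects (6 per group) and 13 healthy controls received one oral test-compound dose after an overnight fast. Safety was monitored throughout through adverse events, clinical laboratory tests, ECGs and physical examinations. Adverse events were graded by NCI-CTCAE v4.03 and relationship to drug was recorded. Safety follow-up was on day 31.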

CYP3A = settings: phase‐1 oxidative metabolism; cited from earlier work
[2] = healthy volunteers, cited from earlier work
[3] = rats; cited from earlier work
plasma protein = settings: across species; independent of drug concentration; cited from earlier work
[4] = patients with advanced solid tumors, cited from earlier work
[5] = cited from earlier work
[6] = increased solubility at low pH; cited from earlier work
[7] = cited from earlier work; remark: listed apart in the source
[8] = linear regression, severe hepatic impairment relative to control group (1.6 vs 1.0), not statistically significant
[9] = linear regression, severe hepatic impairment relative to control group (29.7 g/L vs 45.2 g/L), not statistically significant
[10] = mild hepatic impairment versus normal hepatic function group, 30 mg
[11] = moderate hepatic impairment versus normal hepatic function group, 30 mg
[12] = moderate‐hepatic‐function group
[13] = coadministration with ritonavir

For `Nc1cc(C(F)(F)F)c(-c2cc(N3CCOCC3)nc(N3CCOCC3)n2)cn1` [buparlisib], the AUC(0-inf) ([1]; human, plasma, po, 30 mg, AUC∞, geometric mean (CV%), single oral 30 mg, fasted, normal hepatic function (n = 13)) was 6010 ng·h/mL, the Cmax ([1]; human, plasma, po, 30 mg, Cmax, geometric mean (CV%), single oral 30 mg, fasted, normal hepatic function (n = 13)) was 221 ng/mL and the half-life ([1]; human, plasma, po, 30 mg, T1/2, geometric mean (CV%), single oral 30 mg, fasted, normal hepatic function (n = 13)) was 53 h. The Tmax ([1]; human, plasma, po, 30 mg, Tmax, median (range), single oral 30 mg, fasted, normal hepatic function (n = 13)) was 1 h, the Vd/F ([1]; human, plasma, po, 30 mg, Vz/F, geometric mean (CV%), single oral 30 mg, fasted, normal hepatic function (n = 13)) was 381 L and the “increase in AUC∞ associated with higher (52%) INR” value [1, 8] was 15%. For the same compound, the “increase in Cmax associated with higher (52%) INR” value [1, 8] was 11%, the “increase in AUC∞ associated with lower (34%) baseline albumin level” value [1, 9] was 26% and the “increase in Cmax associated with lower (34%) baseline albumin level” value [1, 9] was 15%. For the same compound, the “AUC∞, unbound buparlisib GMR (90%CI)” value [1, 10] was 1.17 (0.84, 1.64), the “Cmax, total buparlisib GMR (90%CI)” value [1, 10] was 1.26 (1.00, 1.58) and the “Cmax, unbound buparlisib GMR (90%CI)” value [1, 10] was 1.28 (0.99, 1.64). For the same compound, the “increase in Cmax compared with normal hepatic function” value ([1]; mild hepatic impairment) was 26%, the “increase in buparlisib exposure (AUC∞) compared with normal hepatic function” value ([1]; mild hepatic impairment) was 16% and the “AUC∞, unbound buparlisib GMR (90%CI)” value [1, 11] was 1.18 (0.84, 1.65). For the same compound, the “Cmax, total buparlisib GMR (90%CI)” value [1, 11] was 1.08 (0.87, 1.36), the “Cmax, unbound buparlisib GMR (90%CI)” value [1, 11] was 1.12 (0.87, 1.44) and the “increase in Cmax compared with normal hepatic function” value ([1]; moderate hepatic impairment) was 8%. The “increase in buparlisib exposure (AUC∞) compared with normal hepatic function” value ([1]; moderate hepatic impairment) was 14%, the “Cmax, total buparlisib GMR (90%CI)” value ([1]; severe hepatic impairment versus normal hepatic function group, 30 mg) was 1.45 (1.15, 1.81) and the “increase in Cmax compared with normal hepatic function” value ([1]; severe hepatic impairment) was 45%. For the same compound, the “increase in buparlisib exposure (AUC∞) compared with normal hepatic function” value ([1]; severe hepatic impairment) was 20%, the “CL/F, geometric mean (CV%)” value ([1]; single oral 30 mg, fasted, mild hepatic impairment, Child–Pugh A (n = 6)) was 4.3 (46) L/h and the “CL/F, geometric mean (CV%)” value ([1]; single oral 30 mg, fasted, moderate hepatic impairment, Child–Pugh B (n = 6)) was 4.4 (62) L/h. For the same compound, the “CL/F, geometric mean (CV%)” value ([1]; single oral 30 mg, fasted, normal hepatic function (n = 13)) was 5.0 (37) L/h, the “CL/F, geometric mean (CV%)” value ([1]; single oral 30 mg, fasted, severe hepatic impairment, Child–Pugh C (n = 6)) was 4.2 (41) L/h and the “secondary absorption peak, time postdose” value ([1]; single oral 30 mg, subjects with or without hepatic impairment) was “approximately 24 hours”. The “subjects with QTcF >450 milliseconds” value (Safety assessment; all subjects) was “Eight subjects”, the “subjects with QTcF increase of >30 milliseconds from baseline” value (from here on “subjects with QTcF increase”) (Safety assessment; all subjects) was “Six subjects” and the “subjects with QTcF increase” value (Safety assessment; mild‐hepatic‐function group) was 2. The “subjects reporting treatment‐related AEs” value (Safety assessment; moderate hepatic impairment, grade‐1 prolonged QTcF, grade‐1 hypertension) was 2 subjects, the “subjects with QTcF >450 milliseconds” value (Safety assessment; [12]) was 4 and the “subjects with QTcF increase” value (Safety assessment; [12]) was 2. The “subjects reporting treatment‐related AEs” value (Safety assessment; normal hepatic function, grade‐1 dizziness, grade‐1 dermatitis acneiform) was 2 subjects, the “subjects with QTcF increase” value (Safety assessment; normal‐hepatic‐function group) was 2 and the “subjects reporting treatment‐related AEs” value (Safety assessment; severe hepatic impairment, grade‐2 thrombocytopenia) was 1 subject. The “subjects with QTcF >450 milliseconds” value (Safety assessment; severe‐hepatic‐function group) was 4, the “deaths during the study” value (Safety assessment; single oral 30 mg, all subjects (N = 31)) was “no deaths” and the tolerability (Safety assessment; single oral 30‐mg dose, subjects with and without hepatic impairment) was “well tolerated”. For the same compound, the “estimated fraction metabolized by CYP3A” value (CYP3A) was > 0.9, the apparent clearance ([2]; buparlisib with ritonavir) was 3.27 L/h and the “elimination half‐life (T1/2)” value ([2]; buparlisib with ritonavir) was 71.6 h. For the same compound, the apparent clearance ([2]; buparlisib without ritonavir) was 5.37 L/h, the “elimination half‐life (T1/2)” value ([2]; buparlisib without ritonavir) was 53.3 h and the “increase in Cmax geometric mean ratio” value [2, 13] was 19%. For the same compound, the “increase in buparlisib exposure (AUC∞)” value [2, 13] was 73%, the dose eliminated renally [3] was 20–30% and the plasma protein binding (plasma protein) was 79–85%. For the same compound, the “increases in Cmax and AUC0–24 with dose” value ([4]; following multiple doses) was “approximately dose‐proportional”, the “time of maximum plasma concentrations postdose” value [4] was 1 to 4 h and the permeability [5] was “highly permeable”. For the same compound, the solubility [6] was “soluble” and the maximum tolerated dose [7] was 100 mg/day.
